Laboratory results taken from ChEMBL document CHEMBL1122172, “Syntheses and diuretic activity of 1,2-dihydro-2-(3-pyridyl)-3H-pyrido[2,3-d]pyrimidin-4-one and related compounds” (1982).
Values joined by “and” are separate entries in the source; they are usually repeats but may differ in a detail not shown here. Equal entries are not always repeated.

What was measured:
Assay type in all cases: functional, Urine
Rattus norvegicus [1] = assay: Diuretic activity by measuring the urinary output at the dose of 25 mg/kg
Outline: (§1)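 Male Sprague–Dawley rats (195–225 g) were fasted and deprived of water for 18 h. The compound was given orally, dissolved in 25 mL/kg saline; controls got saline alone. Groups of eight were housed as pairs in metabolism cages. Urine volume was read at 2 and 5 h, with total Na+, Cl− and K+ mequiv excreted. Values are mean ± SEM, N = 8.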

Rattus norvegicus [2] = assay: Total Na+ milliequivalents excretion in diuretic test at the dose of 25 mg/kg; outline: as §1
Rattus norvegicus [3] = assay: Total Cl- milliequivalents excretion in diuretic test at the dose of 25 mg/kg; outline: as §1
Rattus norvegicus [4] = assay: Total K+ milliequivalents excretion in diuretic test at the dose of 25 mg/kg; outline: as §1
Rattus norvegicus [5] = assay: Diuretic activity by measuring the urinary output after 2 hr at the dose of 25 mg/kg
Outline: (§2)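 Male Sprague–Dawley rats (195–225 g) were fasted and deprived of water for 18 h, then dosed orally with compound dissolved in 25 mL/kg saline. Controls got 25 mL/kg saline alone. Groups of eight were used, housed two rats per metabolism cage right after dosing. Urine volume was collected at 2 h and 5 h after dosing. Values are mean ± SEM per cage pair, N = 8.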

Rattus norvegicus [6] = assay: Diuretic activity by measuring the urinary output at the dose of 400 mg/kg
Outline: (§3)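 Groups of eight male Sprague–Dawley-derived rats, fasted 18 h with water ad libitum, received oral doses by dosing needle in 5% acacia–isotonic saline; the vehicle served as control. Rats were placed in metabolism cages with no food or water, and urine was collected for 5 h. Bladders were then emptied by pulling at the tail base (modified Lipschitz method).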

Rattus norvegicus [7] = assay: Diuretic activity by measuring the urinary output at the dose of 100 mg/kg; outline: as §3
Rattus norvegicus [8] = assay: Diuretic activity by measuring the urinary output after 5 hr at the dose of 25 mg/kg; outline: as §2
Rattus norvegicus [9] = assay: Total Na+ milliequivalents excretion in diuretic test at the dose of 50 mg/kg
Rattus norvegicus [10] = assay: Total K+ milliequivalents excretion in diuretic test at the dose of 50 mg/kg
Rattus norvegicus [11] = assay: Diuretic activity by measuring the urinary output at the dose of 50 mg/kg; outline: as §3
Rattus norvegicus [12] = assay: Total Cl- milliequivalents excretion in diuretic test at the dose of 50 mg/kg
Rattus norvegicus [13] = assay: Diuretic activity by measuring the urinary output at the dose of 75 mg/kg; outline: as §3
Rattus norvegicus [14] = assay: Total Cl- milliequivalents excretion in diuretic test at the dose of 75 mg/kg
Rattus norvegicus [15] = assay: Total Na+ milliequivalents excretion in diuretic test at the dose of 75 mg/kg; conditions: 75 mg/kg
Rattus norvegicus [16] = assay: Total Cl- milliequivalents excretion in diuretic test at the dose of 150 mg/kg
Rattus norvegicus [17] = assay: Total K+ milliequivalents excretion in diuretic test at the dose of 150 mg/kg
Rattus norvegicus [18] = assay: Total Na+ milliequivalents excretion in diuretic test at the dose of 150 mg/kg
Rattus norvegicus [19] = assay: Diuretic activity by measuring the urinary output at the dose of 150 mg/kg; outline: as §3

Compound | Control (Rattus norvegicus [1]) [%] | Excretion (Rattus norvegicus [2]) [m equiv] | Excretion (Rattus norvegicus [3]) [m equiv] | Excretion (Rattus norvegicus [4]) [m equiv] | Control (Rattus norvegicus [13]) [%] | Excretion (Rattus norvegicus [14]) [m equiv] | further results
COC(OC)C1(C)NC(=O)c2ccccc2N1 (stereo not given) | 118 | 1.2 | 1.2 | 0.4 |  |  | 
CN1C(=O)c2cccnc2NC1c1ccco1 (stereo not given) | 209 | 1.8 | 1.8 | 0.8 |  |  | Excretion (Rattus norvegicus [5]): 4.6 mL; Control (Rattus norvegicus [6]): 95%; Control (Rattus norvegicus [7]): 233%; Excretion (Rattus norvegicus [8]): 12.2 mL
O=C1NC(c2cccnc2)Nc2[nH]cnc21 (stereo not given) | 138 | 1.4 | 1.3 | 0.6 |  |  | 
Nc1ccc(C2NC(=O)c3cccnc3N2)cc1 (stereo not given) |  |  |  |  |  |  | Excretion (Rattus norvegicus [9]): 1.5 m equiv; Excretion (Rattus norvegicus [10]): 0.5 m equiv; Control (Rattus norvegicus [11]): 128%; Excretion (Rattus norvegicus [12]): 1.5 m equiv
CN1C(=O)c2cccnc2NC1c1cccnc1 (stereo not given) |  |  |  |  | 149 | 1.7 | 
O=C1NC(c2ccc(C(F)(F)F)cc2)Nc2ncccc21 (stereo not given) | 106 | 1.3 | 1.4 | 0.4 | 98 | 1.3 | Excretion (Rattus norvegicus [15]): 1.2 m equiv and 0.4 m equiv
CN(C)C(=O)C1(C)NC(=O)c2ccccc2N1 (stereo not given) |  |  |  |  |  |  | Excretion (Rattus norvegicus [16]): 1.4 m equiv; Excretion (Rattus norvegicus [17]): 0.4 m equiv; Excretion (Rattus norvegicus [18]): 1.1 m equiv; Control (Rattus norvegicus [19]): 100%
Cn1cccc1C1NC(=O)c2cccnc2N1 (stereo not given) | 124 | 1.5 | 1.4 | 0.3 |  |  | Control (Rattus norvegicus [11]): 113%; Excretion (Rattus norvegicus [12]): 1 m equiv
O=C1NC(c2cccnc2)Nc2ccccc21 (stereo not given) | 96 | 1 | 1.1 | 0.4 |  |  | 
CC(C)c1ccc(C2NC(=O)c3cccnc3N2)cc1 (stereo not given) | 137 | 1.5 | 1.6 | 0.6 | 114 | 1.4 | Excretion (Rattus norvegicus [15]): 1.3 m equiv and 0.6 m equiv
